S1P3 antag – blocks the human S1P3 receptor. CHO S1P3 NFAT-BLA reporter, FRET fluorescence, antagonist mode. inhibition, % at 4.98 µM. Q99500. AID 485. 170,000 compounds, 0.27% hits;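 active = inhibition above the plate cutoff, the mean inhibition of test wells on that plate plus 3 SD, cut at about 28% in these data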;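 note: cells challenged with S1P at its EC80 of 0.8 µM; blue over green emission ratio from cleaved BLA substrate after 4 h stimulation; 0% = S1P-stimulated wells and 100% = unstimulated DMSO-only wells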
Calb biofilm kill – mixture kills Candida albicans biofilm cells; C. albicans biofilm persisters + clotrimazole, fluorescence viability; primary screen in compound mixtures of four per well; inhibition, % at 7.6 µM; 120,000 compounds, 0.02% hits; AID 1242;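 active = inhibition above 30.3% in the primary screen of four-compound pools, then above 30% when the compound was retested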;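 note: compounds exposed to preformed 24 h biofilms for 48 h; 0% = untreated biofilm control and 100% = clotrimazole plus chlorhexidine kill blank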
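Probe or stimulus – Clotrimazole 50 µg/mL co-treatment · System – C. albicans biofilms · Schedule – 24 h biofilm formation, then 48 h compound exposure, 37 °C · Evaluation – percent inhibition of biofilm viability · Technique – 2-h Alamar Blue fluorescence, 535/590 nm excitation/emission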
S1P4 agonist – human S1P4 receptor agonism; activation, % at 4.98 µM; S1P4-expressing cell line, agonist reporter assay; AID 1509; 220,000 compounds, 0.35% hits; in the data active = activation above about 11%;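 note: 0% = DMSO vehicle and 100% = reference agonist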
Target sequence (O95977 whole entry, looked up): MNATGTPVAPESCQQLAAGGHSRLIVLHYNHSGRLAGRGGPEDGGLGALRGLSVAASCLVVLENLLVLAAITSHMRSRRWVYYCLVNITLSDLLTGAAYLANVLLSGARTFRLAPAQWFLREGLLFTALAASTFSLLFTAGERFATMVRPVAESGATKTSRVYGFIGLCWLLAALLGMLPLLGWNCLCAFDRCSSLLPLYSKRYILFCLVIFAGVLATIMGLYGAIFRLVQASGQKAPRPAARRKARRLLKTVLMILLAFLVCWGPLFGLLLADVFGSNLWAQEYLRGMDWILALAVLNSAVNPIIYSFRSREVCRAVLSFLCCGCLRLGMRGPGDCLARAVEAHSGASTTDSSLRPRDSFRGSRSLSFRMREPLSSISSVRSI
Pf gametocyte – kills late stage P. falciparum gametocytes; 150,000 compounds, 0.065% hits; AID 743093; P. falciparum stage V gametocytes, ATP luminescence, 24 h; inhibition, % at 10.9 µM;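 active = inhibition above the mean plus 3 SD of compounds within the control limits, set per campaign, cut at about 38% in these data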;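 note: 0% = DMSO wells and 100% = medium only without gametocytes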
S1P4 antag – blocks the human S1P4 receptor; O95977; S1P4-expressing cells, antagonist mode, reporter read-out; inhibition, % at 4.98 µM; 220,000 compounds, 0.26% hits; AID 1510; in the data active = inhibition above about 29%;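 note: 0% = wells stimulated with agonist and 100% = vehicle wells without agonist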
Numbers without * were called inactive; . = no result shown. The list is not random: actives were taken first. Their share in the collection is about 0.77%.

SMILES	S1P3 antag	Calb biofilm kill	S1P4 agonist	Pf gametocyte	S1P4 antag
Cc1cc(-c2csc(NC(=O)c3ccc(=O)[nH]c3)n2)c(C)n1Cc1ccco1	-8.3	19.0	-0.2	5.8	2.6
COC(=O)c1c(C)oc(C)c1S(=O)(=O)NC(C)(C)C	3.9	16.5	1.1	8.7	-0.7
N=c1c(C(=O)NC2CCCCC2)cc2c(=O)n3ccccc3nc2n1CCN1CCOCC1	8.3	.	.	.	.
O=C(NCc1ccc(OC(F)(F)F)cc1)c1cccc2c1C(=O)c1ccc(N3CCCC3)cc1S2(=O)=O	.	.	.	38.9*	.
COc1ccc(-n2cc(C#N)c(=O)[nH]c2=O)cc1	-13.2	-0.6	0.1	17.6	-3.3
O=C(Nc1nccs1)c1cn(-c2ccccc2)nc1-c1ccncc1	-0.9	13.9	-0.6	69.2*	8.3
O=C(Nc1nc(-c2ccccc2)cs1)C1CCCCN1S(=O)(=O)c1ccc(Cl)cc1 (stereo not given)	.	.	-1.1	.	-14.1
O=C(/C=C/c1cccnc1)/C=C/c1cccnc1	-2.5	18.8	0.2	.	97.7*
Cn1cccc1C(=O)NC(=O)COC(=O)CNC(=O)c1ccc(Cl)cc1Cl	-5.0	6.7	1.9	.	-6.1
COc1cc(NC(=O)CN2C(=O)CN(C)C2=O)c(C)cc1[N+](=O)[O-]	-13.0	7.6	0.0	2.4	-1.5
Cc1cc(/C=N/n2cnnc2)c(C)n1-c1ccc(OCc2ccc(Cl)cc2)cc1	.	.	-1.5	.	-9.9
COc1ccc(NC(=O)c2c(NC(=O)CNCc3ccco3)sc3c2CCC3)c(OC)c1	70.1*	.	1.6	.	-55.2
Fc1ccccc1-c1csc(=Nc2cccnc2)n1CCCn1ccnc1	3.6	9.6	0.9	1.0	-23.8
Cc1nc2ccc(NC(=O)c3ccc(Cl)s3)cc2s1	55.8*	.	-3.0	.	-7.5
O=C(Nc1cccc(NC(=O)C2C3CC4OC(=O)C2C4C3)c1)c1ccccc1 (stereo not given)	-9.4	4.7	0.3	-9.9	5.7
CCn1c(=O)c(C(=O)CN2CCOCC2)c(N)n(Cc2ccccc2)c1=O	77.2*	.	-1.2	.	11.1
Cc1ccccc1Nc1nc(-c2cccnc2)nc2ccccc12	4.1	13.4	-2.3	.	0.3
COc1ccccc1S(=O)(=O)c1ccccc1[N+](=O)[O-]	0.4	9.9	2.5	5.3	1.3
CCC(=O)OCc1c(C(F)(F)F)nn(C)c1Sc1ccc(F)cc1	.	.	11.0*	6.2	-2.1
Cc1ccc(C(c2nnnn2C(C)(C)C)N(Cc2ccco2)Cc2cccs2)cc1 (stereo not given)	89.7*	.	1.2	.	-14.3
CCCCOc1ccc(CSCCN=C(N)N)cc1	-23.4	30.6*	-0.7	18.6	7.8
Cc1ccc(-n2c(Cl)c(Cl)nc(Cl)c2=O)cc1	2.1	6.7	1.8	.	75.7*
CCC(Oc1ccccc1)C(=O)NCc1ccc(S(N)(=O)=O)cc1 (stereo not given)	-4.6	6.9	1.5	60.8*	-6.6
CSc1ccccc1NC(=O)C1CC(c2ccccc2O)=NO1 (stereo not given)	82.2*	.	-2.4	.	-3.8
O=C(Nc1ncc(Br)s1)C(Cc1ccccc1)n1cccc1 (stereo not given)	66.8*	.	-0.5	.	23.6
SMILES	S1P3 antag	Calb biofilm kill	S1P4 agonist	Pf gametocyte	S1P4 antag
O=C(COC(=O)Cc1ccc(Cl)cc1Cl)Nc1ccccc1OC(F)F	-1.2	15.4	-0.2	-20.5	-17.9
CCOC(=O)c1c(C)n(C)c2ccc(OC)c(NC(=O)CCN3CCC(Cc4ccccc4)CC3)c12	-20.8	16.5	-1.3	15.9	9.6
Cc1nc2ccccn2c(=O)c1CCN1CCC(C(=O)c2ccc(F)cc2)CC1	-10.1	6.7	81.1*	.	-1.4
CSCCC(NC(=O)c1ccc(C(C)(C)C)cc1)C(=O)O (stereo not given)	-12.4	-2.5	-0.4	-11.8	-6.8
CC(=O)c1ccc(N2CCN(c3ccc(C(F)(F)F)cn3)CC2)cc1	76.6*	17.2	1.3	4.6	4.2
Clc1ccc(OCCN2CCN(c3ncnc4sccc34)CC2)cc1	63.7*	.	-1.7	-12.9	-14.8
Brc1ccc(C[n+]2ccccc2)cc1	.	.	.	12.4	.
C[C@@H](C(=O)Nc1ccc2ccccc2c1)[C@H]1C[C@]1(C)[C@H](NC(=O)OCc1ccccc1)c1ccccc1	32.1*	-2.6	2.1	.	14.3
Cc1cc(NC(=O)c2cc3n(n2)C(C(F)(F)F)CC(c2ccc(Cl)c(Cl)c2)N3)no1 (stereo not given)	54.7*	.	-0.9	5.4	15.0
Cc1cc(/C=N/n2cnnc2)c(C)n1-c1ccc(OCc2ccccc2F)cc1	67.8*	.	2.5	12.2	-17.1
Cc1nc(N(C)C)c2sc(=S)n(C)c2n1	95.9*	.	0.5	.	-6.5
Cc1ccc(N2C(=O)C3N=NN(CC(=O)N4N=C(c5ccccc5)CC4c4ccccc4)C3C2=O)cc1 (stereo not given)	-4.0	7.6	1.2	-15.7	-22.8
COc1ccc(Cn2c(=O)sc3ccccc3c2=O)cc1	4.1	10.5	-0.1	-0.8	12.5
COc1ccc(Cn2nnnc2C(C(C)C)N(Cc2ccco2)Cc2cccs2)cc1 (stereo not given)	53.7*	.	-0.3	.	2.4
CCOc1cc(/C=C2/COc3ccccc3C2=O)ccc1OCC(=O)N(C)C	3.0	-8.2	-4.5	-18.1	37.3*
CCn1c(=O)c2cc(C(=O)N3CCCC3)sc2c2ccccc21	57.3*	18.1	-1.4	.	-4.1
Cc1c(F)cccc1NC(=O)c1ccc2c(c1)CCN2S(C)(=O)=O	.	.	.	-4.5	.
O=C(Nc1cccc2ccccc12)c1ccccc1	-5.9	19.9	-0.2	.	7.0
CCN(Cc1cc(=O)n2ccsc2n1)Cc1nc2ccccc2c(=O)[nH]1	-8.7	14.2	-0.9	.	-3.4
N/N=C1\CCCc2c1[nH]c1ccc([N+](=O)[O-])cc21	-11.3	17.4	0.1	-13.6	-7.7
N#Cc1c(C(F)(F)F)cc(C2CC2)[nH]c1=O	61.5*	.	-1.2	.	7.5
O=C(Oc1cccc2cccnc12)c1ccc2c(c1)OCCO2	60.8*	.	0.3	.	-20.0
COc1ccc(O)c(/C=N/n2c(-c3ccco3)csc2=Nc2cccnc2)c1	-9.7	16.9	1.0	53.0*	-11.3
CCc1ccc(-c2ccc(SCC(=O)Nc3nnc(C)s3)nn2)cc1	-8.7	17.5	-0.2	.	-3.4
CCCOc1ccc(N2C(=O)CC(NCC(=O)OCC)C2=O)cc1 (stereo not given)	.	.	.	10.9	.
O=C1C2C3C=CC(CO)(O3)C2C(=O)N1c1ccccc1-c1ccccc1 (stereo not given)	-17.8	.	-2.2	.	31.1*
CN(CC(=O)Nc1ccc(Cl)c(C(F)(F)F)c1)C(=O)/C=C/c1ccco1	-0.6	9.6	-1.2	57.0*	0.7
Oc1ccc(N=Nc2ccc3c(c2)OCCO3)c2ncccc12	-7.6	33.0	-0.2	-17.0	-6.2
C=C1SC(Nc2c(C)cc(C)cc2C)=NC12CCCCC2	3.5	10.0	0.6	16.6	10.6
C[C@H](CO)NC(=O)[C@H](C)[C@H]1C[C@]1(C)[C@H](NC(=O)OCc1ccccc1)c1ccccc1	9.4	15.3	0.3	.	-1.8
